Experimental data: PubChem BioAssay AID493031 (Broad Institute, 2011)
Calls of active or inactive are those of the source.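 Rule for the calls: active = at 10 µM, induced P-selectin expression inhibited by 50% or more; inactive = less than 50% inhibition.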

test system: human washed platelets, SFLLRN-induced P-selectin, flow cytometry; test: inhibition of SFLLRN-induced platelet P-selectin surface expression, cell-based, human washed platelets, flow cytometry, dry powder, single point (AID 493031); details: at 10 µM; stronger effect = higher value
Method in brief: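 technique = flow cytometry, PE anti-P-selectin staining | test system = donor washed platelets | schedule = compound 20 min, SFLLRN 15 min, staining 20 min | reagent = SFLLRN stimulation | doses = compound at 10 µM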

Row | SMILES | inhibition
1 | CCCC(=O)Nc1cccc(NC(=O)c2cccc(Oc3ccccc3)c2)c1 | 92%
2 | CCCC(=O)Nc1cccc(NC(=O)c2cccc([N+](=O)[O-])c2)c1 | 50.7%
3 | CCCC(=O)Nc1cccc(NC(=O)c2cccc(NC(C)=O)c2)c1 | 41% (inactive)
4 | CCCC(=O)Nc1cccc(NC(=O)c2cccc(Cl)c2)c1 | 94.1%
5 | CCCC(=O)Nc1cccc(NC(=O)c2cnc3ccccc3c2)c1 | 10.4% (inactive)
6 | CCCC(=O)Nc1cccc(NC(=O)c2ccc(F)cc2)c1 | 56.9%
7 | CCCC(=O)Nc1cccc(NC(=O)c2cccnc2)c1 | 4.33% (inactive)
8 | CCCC(=O)Nc1cccc(NC(=O)c2ccccc2F)c1 | 97.4%
9 | CCCC(=O)Nc1cccc(NC(=O)c2ccccc2OC)c1 | 46.1% (inactive)
10 | CCCC(=O)Nc1cccc(NC(=O)c2ccco2)c1 | 30.5% (inactive)
11 | CCCC(=O)Nc1cccc(NC(=O)c2ccc(C)cc2)c1 | 21.8% (inactive)
12 | O=C(Nc1ccccc1)c1ccccc1Br | 98.5%
13 | CCCC(=O)Nc1cccc(NC(=O)c2ccc(C(F)(F)F)cc2)c1 | 21% (inactive)
14 | CCCC(=O)Nc1cccc(NC(=O)c2cccc(-c3ccccc3)c2)c1 | 94.4%
15 | CCCC(=O)Nc1cccc(NC(=O)c2ccc(OC)cc2)c1 | 15.3% (inactive)
16 | CCCC(=O)Nc1cccc(NC(=O)c2ccc(S(C)(=O)=O)cc2)c1 | 9.82% (inactive)
17 | CCCC(=O)Nc1cccc(NC(=O)c2ccccc2C)c1 | 95.8%
18 | CCCC(=O)Nc1cccc(NC(=O)c2cccc(S(C)(=O)=O)c2)c1 | 23.9% (inactive)
19 | CCCC(=O)Nc1cccc(NC(=O)c2ccccc2Cl)c1 | 98.3%
20 | CCCC(=O)Nc1cccc(NC(=O)c2ccc(Cl)cc2)c1 | 73.9%
21 | CCCC(=O)Nc1cccc(NC(=O)c2cccc(C#N)c2)c1 | 66.7%
